Test results: ChEMBL document CHEMBL4376814, “Novel cyclin-dependent kinase 9 (CDK9) inhibitor with suppression of cancer stemness activity against non-small-cell lung cancer” (Eur J Med Chem, 2019)
Calls of active or inactive are those of the source. The calls are words filed in the database; no cut-off is given here.

How the values were obtained:
[1] = molecular target: Homeodomain-interacting protein kinase 4 (Homo sapiens) (UniProt Q8NE63); assay: Inhibition of recombinant full-length human HIPK4 at 1 uM using RRRFRPASPLRGPPK as substrate measured after 40 mins in presence of [gamma33P]ATP by scintillation counting method relative to control
[2] = molecular target: Serine/threonine-protein kinase STK11 (Homo sapiens) (UniProt Q15831); assay: Inhibition of recombinant full-length human LKB1 at 1 uM using LSNLYHQGKFLQTFCGSPLYRRR as substrate measured after 40 mins in presence of [gamma33P]ATP by scintillation counting method relative to control
Chain of Serine/threonine-protein kinase STK11 (Homo sapiens) (Q15831 whole entry): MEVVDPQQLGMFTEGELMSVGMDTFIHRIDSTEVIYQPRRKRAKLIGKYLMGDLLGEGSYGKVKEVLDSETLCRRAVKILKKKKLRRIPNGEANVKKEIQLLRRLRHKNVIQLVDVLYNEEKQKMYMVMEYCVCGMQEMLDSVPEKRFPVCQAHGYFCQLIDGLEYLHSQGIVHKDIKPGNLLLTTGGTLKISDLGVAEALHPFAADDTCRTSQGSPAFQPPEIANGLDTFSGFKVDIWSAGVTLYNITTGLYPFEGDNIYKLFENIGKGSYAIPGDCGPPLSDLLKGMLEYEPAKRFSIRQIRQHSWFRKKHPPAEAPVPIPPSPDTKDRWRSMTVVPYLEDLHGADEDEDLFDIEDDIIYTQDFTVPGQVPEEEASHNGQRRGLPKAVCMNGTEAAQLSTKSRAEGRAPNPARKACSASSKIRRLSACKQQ

[3] = molecular target: MAP/microtubule affinity-regulating kinase 4 (Homo sapiens) (UniProt Q96L34); assay: Inhibition of full-length recombinant human MARK4 at 1 uM using KKKVSRSGLYRSPSMPENLNRPR as substrate measured after 40 mins in presence of [gamma33P]ATP by scintillation counting method relative to control
Chain of MAP/microtubule affinity-regulating kinase 4 (Homo sapiens) (Q96L34 whole entry): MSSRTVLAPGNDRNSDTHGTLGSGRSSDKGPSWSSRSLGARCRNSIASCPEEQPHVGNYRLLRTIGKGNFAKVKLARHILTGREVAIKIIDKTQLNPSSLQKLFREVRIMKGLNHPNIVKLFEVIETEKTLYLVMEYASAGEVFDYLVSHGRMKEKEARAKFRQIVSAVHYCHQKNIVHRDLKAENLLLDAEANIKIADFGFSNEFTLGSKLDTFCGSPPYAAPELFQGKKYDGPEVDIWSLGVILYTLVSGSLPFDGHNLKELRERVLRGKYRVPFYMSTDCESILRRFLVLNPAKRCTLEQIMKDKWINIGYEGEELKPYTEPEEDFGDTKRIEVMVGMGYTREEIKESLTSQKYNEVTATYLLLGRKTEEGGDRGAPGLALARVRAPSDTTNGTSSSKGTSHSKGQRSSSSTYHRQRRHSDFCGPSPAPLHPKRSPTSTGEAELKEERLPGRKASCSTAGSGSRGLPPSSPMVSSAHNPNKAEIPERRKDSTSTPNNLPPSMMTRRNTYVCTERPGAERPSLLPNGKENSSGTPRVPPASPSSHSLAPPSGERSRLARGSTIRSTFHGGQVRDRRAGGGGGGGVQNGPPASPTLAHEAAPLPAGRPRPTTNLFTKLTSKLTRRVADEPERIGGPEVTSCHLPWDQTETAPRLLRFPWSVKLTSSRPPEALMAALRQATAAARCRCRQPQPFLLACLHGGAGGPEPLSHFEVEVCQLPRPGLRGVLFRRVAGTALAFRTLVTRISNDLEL
How it was run: (§1)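 Percent inhibition of kinase activity at a single compound concentration, measured by the outsourced Eurofins KinaseProfiler panel. Values are the mean of two independent experiments.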

[4] = molecular target: Mitogen-activated protein kinase 11 (Homo sapiens) (UniProt Q15759); assay: Inhibition of recombinant full-length human SAPK2b at 1 uM using myelin basic protein as substrate measured after 40 mins in presence of [gamma33P]ATP by scintillation counting method relative to control
[5] = molecular target: Cyclin-dependent kinase 13/Cyclin-K (Homo sapiens) (UniProt Q14004+O75909); assay: Inhibition of human full length recombinant CDK13/cyclinK at 1 uM using RSRSRSRSRSRSRSR as substrate incubated for 120 mins in presence of [gamma-33P]ATP at by radiometric assay relative to control; format: protein-complex assay
Chain of Cyclin-dependent kinase 13/Cyclin-K (Homo sapiens) (O75909 whole entry, looked up): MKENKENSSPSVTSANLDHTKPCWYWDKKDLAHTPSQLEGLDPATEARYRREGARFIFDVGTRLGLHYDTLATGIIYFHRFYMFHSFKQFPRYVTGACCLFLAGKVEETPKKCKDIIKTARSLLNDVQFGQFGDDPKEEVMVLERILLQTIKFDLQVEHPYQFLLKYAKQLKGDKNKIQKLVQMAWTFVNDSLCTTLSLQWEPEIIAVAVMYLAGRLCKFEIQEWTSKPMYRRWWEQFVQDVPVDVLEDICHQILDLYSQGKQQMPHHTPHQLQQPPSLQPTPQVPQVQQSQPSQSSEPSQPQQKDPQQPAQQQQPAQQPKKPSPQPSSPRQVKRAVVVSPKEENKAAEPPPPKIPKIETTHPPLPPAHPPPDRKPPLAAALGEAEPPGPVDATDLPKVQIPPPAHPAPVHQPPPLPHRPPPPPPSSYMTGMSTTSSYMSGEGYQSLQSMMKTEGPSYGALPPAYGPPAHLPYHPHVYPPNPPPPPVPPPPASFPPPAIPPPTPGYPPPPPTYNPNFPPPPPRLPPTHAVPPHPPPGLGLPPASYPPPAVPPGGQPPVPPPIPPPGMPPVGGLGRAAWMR
Chain of Cyclin-dependent kinase 13/Cyclin-K (Homo sapiens) (Q14004 whole entry, looked up): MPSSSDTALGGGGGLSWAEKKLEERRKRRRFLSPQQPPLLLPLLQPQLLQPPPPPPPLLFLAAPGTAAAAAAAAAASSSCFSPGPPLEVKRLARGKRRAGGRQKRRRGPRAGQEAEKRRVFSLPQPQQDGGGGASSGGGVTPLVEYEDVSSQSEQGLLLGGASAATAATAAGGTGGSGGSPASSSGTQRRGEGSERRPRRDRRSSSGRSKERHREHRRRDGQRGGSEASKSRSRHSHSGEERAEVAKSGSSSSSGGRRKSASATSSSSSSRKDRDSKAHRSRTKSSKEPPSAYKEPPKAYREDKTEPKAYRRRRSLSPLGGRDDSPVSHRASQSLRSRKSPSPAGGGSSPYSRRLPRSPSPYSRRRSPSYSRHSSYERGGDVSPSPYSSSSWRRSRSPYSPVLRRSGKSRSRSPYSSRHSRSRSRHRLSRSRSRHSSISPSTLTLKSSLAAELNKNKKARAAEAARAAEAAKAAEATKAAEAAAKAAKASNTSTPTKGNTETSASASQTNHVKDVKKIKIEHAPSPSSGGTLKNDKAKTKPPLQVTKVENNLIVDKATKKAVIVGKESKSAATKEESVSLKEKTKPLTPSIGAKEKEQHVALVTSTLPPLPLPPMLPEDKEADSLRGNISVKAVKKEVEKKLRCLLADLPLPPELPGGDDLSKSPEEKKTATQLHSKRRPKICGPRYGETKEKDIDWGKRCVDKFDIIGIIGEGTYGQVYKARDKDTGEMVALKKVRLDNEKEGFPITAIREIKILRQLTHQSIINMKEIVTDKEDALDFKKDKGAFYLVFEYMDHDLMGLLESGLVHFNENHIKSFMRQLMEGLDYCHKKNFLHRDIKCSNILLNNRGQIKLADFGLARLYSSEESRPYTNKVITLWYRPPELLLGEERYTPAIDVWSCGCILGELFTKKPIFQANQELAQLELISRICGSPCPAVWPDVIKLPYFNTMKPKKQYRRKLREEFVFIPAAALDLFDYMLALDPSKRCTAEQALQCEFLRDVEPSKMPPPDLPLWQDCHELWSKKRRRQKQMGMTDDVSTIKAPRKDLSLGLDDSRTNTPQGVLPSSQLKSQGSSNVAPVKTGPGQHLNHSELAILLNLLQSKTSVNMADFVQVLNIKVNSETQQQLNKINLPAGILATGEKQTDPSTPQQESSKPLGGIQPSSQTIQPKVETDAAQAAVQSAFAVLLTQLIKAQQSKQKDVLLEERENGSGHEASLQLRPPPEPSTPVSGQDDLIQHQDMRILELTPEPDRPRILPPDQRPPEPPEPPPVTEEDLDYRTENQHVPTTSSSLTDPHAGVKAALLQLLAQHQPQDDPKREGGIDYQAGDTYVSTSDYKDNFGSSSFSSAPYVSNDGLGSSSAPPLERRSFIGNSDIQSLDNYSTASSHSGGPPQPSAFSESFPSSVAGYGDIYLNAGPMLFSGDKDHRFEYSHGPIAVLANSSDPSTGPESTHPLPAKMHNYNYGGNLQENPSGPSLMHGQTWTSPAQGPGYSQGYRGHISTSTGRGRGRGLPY

[6] = test system: Tyrosine-protein kinase ABL1 (Homo sapiens), P00519 [M351T]; assay: Inhibition of human ABL M351T mutant (27 to end residues) at 1 uM using EAIYAAPFAKKK as substrate measured after 40 mins in presence of [gamma33P]ATP by scintillation counting method relative to control; how it was run: as §1
NCI-H1299 [7] = assay: Induction of apoptosis in human H1299 cells assessed as viable cells at 0.25 uM after 48 hrs by AnnexinV-FITC/PI staining-based flow cytometric analysis (reference value: 97.1%); format: functional; details: NCI-H1299, 48 h, read-out: Activity
[8] = molecular target: DNA-dependent protein kinase catalytic subunit (Homo sapiens) (UniProt P78527); assay: Inhibition of recombinant full-length human DNA-PK at 1 uM using GST-cMyc-p53 as substrate measured after 40 mins by fluorescence assay relative to control
[9] = molecular target: CDK2/Cyclin A2 (Homo sapiens) (UniProt P24941+P20248); assay: Inhibition of recombinant full-length human CDK2/cyclinA at 1 uM using Histone H1 as substrate measured after 40 mins in presence of [gamma33P]ATP by scintillation counting method relative to control; format: protein-complex assay
NCI-H1299 [10] = assay: Antitumour activity against human H1299 cells xenografted in Balb/c mouse assessed as inhibition of tumour growth at 20 mg/kg, po administered for 21 days by digital caliper method relative to control; format: functional; details: 504 h, read-out: TGI
How it was run: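 Female nude mice, 6-8 weeks old, injected subcutaneously with 1×10^6 H1299 cells (100 µL of a 1×10^7/mL suspension in serum-free medium). At 100-120 mm3, randomized into groups of 5. Dosed orally each day for 21 days with drug dissolved in DMSO, or with vehicle. Caliper measurements and body weight taken every other day. Volume = short²×long×0.5. Growth inhibition based on change in volume relative to vehicle. Tumours weighed at the end.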

[11] = molecular target: Tyrosine-protein kinase Fyn (Homo sapiens) (UniProt P06241); assay: Inhibition of recombinant full-length human Fyn at 1 uM using KVEKIGEGTYGVVYK as substrate measured after 40 mins in presence of [gamma33P]ATP by scintillation counting method relative to control
[12] = molecular target: LIM domain kinase 1 (Homo sapiens) (UniProt P53667); assay: Inhibition of recombinant human LIMK1 (285 to 638 residues) at 1 uM using cofilin as substrate measured after 40 mins in presence of [gamma33P]ATP by scintillation counting method relative to control
Chain of LIM domain kinase 1 (Homo sapiens) (P53667 whole entry, looked up, the tested form may be a part): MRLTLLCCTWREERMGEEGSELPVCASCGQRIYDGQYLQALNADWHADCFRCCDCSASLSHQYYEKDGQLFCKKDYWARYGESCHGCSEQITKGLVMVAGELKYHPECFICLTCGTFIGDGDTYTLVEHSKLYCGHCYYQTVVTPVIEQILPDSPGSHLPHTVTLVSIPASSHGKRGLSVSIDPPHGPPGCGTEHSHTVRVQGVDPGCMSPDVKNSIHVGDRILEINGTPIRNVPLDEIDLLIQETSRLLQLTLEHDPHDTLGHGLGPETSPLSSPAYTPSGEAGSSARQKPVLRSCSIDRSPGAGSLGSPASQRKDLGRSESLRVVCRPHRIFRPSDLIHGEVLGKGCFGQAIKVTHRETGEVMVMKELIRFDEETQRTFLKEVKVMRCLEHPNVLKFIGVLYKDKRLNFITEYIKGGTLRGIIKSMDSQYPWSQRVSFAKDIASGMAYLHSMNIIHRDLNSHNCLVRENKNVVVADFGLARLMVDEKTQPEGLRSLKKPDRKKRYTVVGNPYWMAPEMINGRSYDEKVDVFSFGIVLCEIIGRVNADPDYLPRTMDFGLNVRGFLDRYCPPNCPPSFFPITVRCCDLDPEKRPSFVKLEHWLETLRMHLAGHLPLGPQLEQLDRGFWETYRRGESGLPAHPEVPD

A549 = assay: Induction of apoptosis in human A549 cells assessed as early apoptotic cells at 0.5 uM after 48 hrs by AnnexinV-FITC/PI staining-based flow cytometric analysis (reference value: 2.91%); format: functional
[13] = molecular target: 5'-AMP-activated protein kinase catalytic subunit alpha-2 (Homo sapiens) (UniProt P54646); assay: Inhibition of full length recombinant human AMPK alpha2 at 1 uM using AMARAASAAALARRR as substrate measured after 40 mins in presence of [gamma33P]ATP by scintillation counting method relative to control
[14] = molecular target: Casein kinase II subunit alpha (Homo sapiens) (UniProt P68400); assay: Inhibition of full length recombinant human CK2alpha1 at 1 uM using RRRDDDSDDD as substrate measured after 40 mins in presence of [gamma33P]ATP by scintillation counting method relative to control
Chain of Casein kinase II subunit alpha (Homo sapiens) (P68400 whole entry, looked up): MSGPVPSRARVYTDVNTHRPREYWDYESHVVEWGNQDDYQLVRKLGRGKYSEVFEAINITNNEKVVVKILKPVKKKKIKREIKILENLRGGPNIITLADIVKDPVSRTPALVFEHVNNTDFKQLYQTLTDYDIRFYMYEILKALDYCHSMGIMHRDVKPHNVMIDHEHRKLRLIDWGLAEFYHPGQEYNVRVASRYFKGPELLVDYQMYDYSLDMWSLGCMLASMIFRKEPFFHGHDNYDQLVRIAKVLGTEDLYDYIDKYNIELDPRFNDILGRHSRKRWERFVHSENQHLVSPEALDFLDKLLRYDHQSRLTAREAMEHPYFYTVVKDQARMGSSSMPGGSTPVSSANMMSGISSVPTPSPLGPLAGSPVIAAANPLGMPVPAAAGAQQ

[15] = molecular target: Serine/threonine-protein kinase SBK1 (Homo sapiens) (UniProt Q52WX2); assay: Inhibition of recombinant full-length human SBK1 at 1 uM using KKLRRTLSVA as substrate measured after 120 mins in presence of [gamma33P]ATP by scintillation counting method relative to control
[16] = test system: Hepatocyte growth factor receptor (Homo sapiens), P08581 [M1250T]; assay: Inhibition of recombinant human MET A1209G/V1290L/M1268T mutant (974 to end residues) at 1 uM using KKKGQEEEYVFIE as substrate measured after 40 mins in presence of [gamma33P]ATP by scintillation counting method relative to control
[17] = molecular target: Calcium/calmodulin-dependent protein kinase type 1G (Homo sapiens) (UniProt Q96NX5); assay: Inhibition of full-length recombinant human CaMK1 gamma at 1 uM using KKLRRTLSFAEPG as substrate measured after 40 mins in presence of [gamma33P]ATP by scintillation counting method relative to control; how it was run: as §1
Chain of Calcium/calmodulin-dependent protein kinase type 1G (Homo sapiens) (Q96NX5 whole entry): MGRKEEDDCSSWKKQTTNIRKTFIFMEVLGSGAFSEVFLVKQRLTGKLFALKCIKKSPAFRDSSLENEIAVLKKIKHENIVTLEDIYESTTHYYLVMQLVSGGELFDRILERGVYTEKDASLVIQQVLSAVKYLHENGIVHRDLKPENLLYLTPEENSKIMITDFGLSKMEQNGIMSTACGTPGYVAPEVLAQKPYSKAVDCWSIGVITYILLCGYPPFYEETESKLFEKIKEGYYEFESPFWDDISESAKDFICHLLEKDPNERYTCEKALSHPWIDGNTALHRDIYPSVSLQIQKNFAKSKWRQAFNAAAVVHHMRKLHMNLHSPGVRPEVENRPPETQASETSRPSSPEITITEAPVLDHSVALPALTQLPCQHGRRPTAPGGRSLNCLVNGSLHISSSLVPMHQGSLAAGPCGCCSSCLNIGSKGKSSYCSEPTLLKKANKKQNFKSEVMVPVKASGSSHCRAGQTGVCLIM

NCI-H1299 [18] = assay: Induction of apoptosis in human H1299 cells assessed as increase in cleaved caspase 3 expression at 0.25 to 1 uM after 24 hrs by Western blot analysis; format: functional, cell-based
How it was run: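 A549 or H1299 cells exposed to the indicated concentrations for 24 h. Protein extracts then immunoblotted for apoptosis-pathway proteins (Bcl2, Bim, cleaved caspase 3).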

[19] = molecular target: Serine/threonine-protein kinase TBK1 (Homo sapiens) (UniProt Q9UHD2); assay: Inhibition of recombinant full-length human TBK1 at 1 uM using KRRRALS(p)VASLPGL as substrate measured after 40 mins in presence of [gamma33P]ATP by scintillation counting method relative to control
How it was run: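 Single-point inhibition at 1 µM was measured in the Eurofins KinaseProfiler panel. Values are the mean of two independent experiments.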

NCI-H1299 [20] = assay: Induction of apoptosis in human H1299 cells assessed as viable cells at 0.5 uM after 48 hrs by AnnexinV-FITC/PI staining-based flow cytometric analysis (reference value: 97.1%); format: functional; details: NCI-H1299, 48 h, read-out: Activity

CN(C)C(=O)c1cc2cnc(Nc3ccc(NC(=O)CCCCCCCN=C=S)cc3)nc2n1C1CCCC1
inhibition [1]: 19%
inhibition [2]: 0%
inhibition [3]: 77%
inhibition [4]: 27%
inhibition [5]: 26%
inhibition [6]: 49%
viability at 0.25 µM (NCI-H1299 [7]): 96.7%
inhibition [8]: 9%
inhibition [9]: 58%
inhibition in vivo at 20 mg/kg (NCI-H1299 [10]): 62%
inhibition [11]: 2%
inhibition [12]: 71%
Activity (A549): 1.26%
inhibition [13]: 20%
inhibition [14]: -5%
inhibition [15]: 88%
inhibition [16]: 60%
inhibition [17]: 21%
Activity (NCI-H1299 [18]): Active
inhibition [19]: 12%
viability at 0.5 µM (NCI-H1299 [20]): 94.5%
